Published values from different studies.
Compare with care: the assays were run in different laboratories. pKi: −log10 of the molar value.
HTR2A: 5-hydroxytryptamine receptor 2A (HTR2A, Homo sapiens, UniProt P28223)
OPRK1: Kappa-type opioid receptor (OPRK1, Homo sapiens, UniProt P41145)
HRH4: Histamine H4 receptor (HRH4, Homo sapiens, UniProt Q9H3N8)
SPHK1: Sphingosine kinase 1 (SPHK1, Homo sapiens, UniProt Q9NYA1)
SIGMAR1: Sigma non-opioid intracellular receptor 1 (SIGMAR1, Homo sapiens, UniProt Q99720)
PPO3: PPO3 (Agaricus bisporus, UniProt C7FF04)
SLC10A1: Hepatic sodium/bile acid cotransporter (SLC10A1, Homo sapiens, UniProt Q14973)

SMILES	target	assay	setting	pKi
Cc1nc2n(c(=O)c1CCN1CCC(C(=O)c3ccc(F)cc3)CC1)CCCC2	HTR2A	ligand displacement, radioligand	cell membranes	8.52
Cc1cccc(CN2CCCC(C(=O)NCCc3cccnc3)CC2)n1 (centres unmarked)	OPRK1	cell-free assay	–	< 5.00
CC1Cc2ccccc2N1C(=O)NCCCCN(C)[C@@H]1Cc2cccc3[nH]c(=O)n(c23)C1 (mixture of isomers)	HTR2A	ligand displacement, radioligand	–	5.51
CCCCN1CCC(COC(=O)c2ccc(N)c(OCF)c2)CC1	HRH4	cell-free assay, radioligand	–	< 5.00
CCc1cc(Cl)c(OC)c(C(=O)NC[C@@H]2CCCN2CC)c1O	Vesicular acetylcholine transporter (SLC18A3, Homo sapiens, UniProt Q16572)	ligand displacement, radioligand	–	< 6.00
N=C(N)N1CCC[C@H]1c1nc(-c2ccc(CCC3CCCCC3)c(C(F)(F)F)c2)no1	SPHK1	enzyme activity, inhibitor	–	4.74
CNC(=O)[C@@]12C[C@@H]1[C@@H](n1cnc3c(NCc4cccc(Cl)c4)nc(C#Cc4ccc(F)cc4)nc31)[C@H](O)[C@@H]2O	OPRK1	cell-free assay	–	< 5.00
COc1ccccc1N1CCN(CCCCNC(=O)c2cc3cc(OCCOCCOCCF)ccc3[nH]2)CC1	SIGMAR1	cell-free assay	–	< 5.00
CCCNc1nc(C#Cc2ccc(Cl)s2)nc2c1ncn2[C@H]1[C@H](O)[C@H](O)[C@]2(C(=O)NC)C[C@H]12	OPRK1	cell-free assay	–	< 5.00
CCCn1nc(C(=O)N2CCCCC2)c2c1CCC(NCCCNC)C2 (centres unmarked)	SIGMAR1	ligand displacement, radioligand	–	< 5.00
Nc1nc(N)c(N=Nc2ccc([N+](=O)[O-])cc2)c(N)n1	PPO3	enzyme activity, inhibitor	–	5.34
O=C1c2ccccc2CCN1CCCCN1CCN(c2cccc(Cl)c2Cl)CC1	HTR2A	ligand displacement, radioligand	–	7.41
CCNc1nc(C#Cc2ccccc2)nc2c1ncn2[C@H]1[C@H](O)[C@H](O)[C@@H]2C[C@@H]21	OPRK1	cell-free assay	–	< 5.00
CCCn1nc(C(=O)N2CCCCC2)c2c1CCC(NCCc1ccncc1)C2 (centres unmarked)	SIGMAR1	ligand displacement, radioligand	–	< 5.00
COc1ccccc1Oc1c(NS(=O)(=O)c2ccc(C(C)(C)C)cc2)nc(-c2ncccn2)nc1OCCO	SLC10A1	transporter uptake, inhibitor	–	3.84
CNC(=O)[C@@]12C[C@@H]1[C@@H](n1cnc3c(NC)nc(C#Cc4ccc(Cl)s4)nc31)[C@H](O)[C@@H]2O	OPRK1	cell-free assay	–	< 5.00
CCNC(=O)[C@H]1O[C@@H](n2cnc3c(N)nc(NN=CC4CCC=CO4)nc32)[C@H](O)[C@@H]1O (some centres unmarked)	Adenosine receptor A2a (ADORA2A, Homo sapiens, UniProt P29274)	ligand displacement, radioligand	–	8.18
CCCn1nc(C(=O)N(C)C)c2c1CCC(NCc1ccc(OC)cc1OC)C2 (centres unmarked)	SIGMAR1	ligand displacement, radioligand	–	< 5.00
CCCc1nc2c(C)cc(-c3nc4ccccc4n3C)cc2n1Cc1ccc(-c2ccccc2C(=O)O)cc1	SLC10A1	transporter uptake, inhibitor	–	4.22
Nc1nc(N)c(N=Nc2ccc([N+](=O)[O-])cc2)c(Cl)n1	PPO3	enzyme activity, inhibitor	–	5.18
CCOC(=O)[C@H](CCSC)NC(=O)c1ccc(C2CC2)c(Cc2ccc(F)cc2)n1	Cannabinoid receptor 1 (CNR1, Homo sapiens, UniProt P21554)	ligand displacement, radioligand	cell membranes	7.15

SMILES	target	assay	setting	pKi
CCCc1ccc(CCc2ccc(-c3noc([C@@H]4CCCN4C(=N)N)n3)cc2C(F)(F)F)cc1	SPHK1	enzyme activity, inhibitor	–	4.77
CCCn1nc(C(=O)N2CCCCC2)c2c1CCC(N1CCN(Cc3ccc(C#N)cc3)CC1)C2 (centres unmarked)	SIGMAR1	ligand displacement, radioligand	–	< 5.00
CC[C@H](C)[C@H](NC(=O)[C@H](CCC(=O)O)NC(=O)[C@H](CC(=O)O)NC(=O)CNC(=O)[C@H](CC(C)C)NC(=O)[C@H](CCCNC(=N)N)NC(=O)[C@H](CCC(N)=O)NC(=O)[C@H](CC(C)C)NC(=O)[C@H](CO)NC(=O)[C@H](CCC(N)=O)NC(=O)[C@@H](NC(=O)[C@H](CC(C)C)NC(=O)[C@H](Cc1c[nH]c2ccccc12)NC(=O)[C@@H](NC(=O)[C@H](CCC(=O)O)NC(=O)[C@@H]1CCCN1C(=O)[C@H](CCCNC(=N)N)NC(C)=O)[C@@H](C)CC)[C@@H](C)O)C(=O)N[C@@H](CC(N)=O)C(=O)N[C@@H](C)C(=O)N[C@@H](Cc1ccc(O)cc1)C(=O)N[C@@H](Cc1ccc(O)cc1)C(=O)N[C@@H](C)C(=O)N[C@@H](CCCNC(=N)N)C(N)=O	Bcl-2-like protein 1 (BCL2L1, Homo sapiens, UniProt Q07817)	ligand displacement, FP	–	~5.68
OCCCN1CC[C@@H]2C[C@H]1c1cc(-c3ccc(C(F)(F)F)cc3)ccc12	HRH4	ligand displacement, radioligand	–	5.26
CNC(=O)[C@@]12C[C@@H]1[C@@H](n1cnc3c(NCCCO)nc(C#Cc4ccc(Cl)s4)nc31)[C@H](O)[C@@H]2O	OPRK1	cell-free assay	–	< 5.00
COc1ccc(N=Nc2c(N)nc(N)nc2N)cc1	PPO3	enzyme activity, inhibitor	–	5.12
CCCn1nc(C(=O)N2CCCCC2)c2c1CCC(NCc1ccc(N3CCCCC3)cc1)C2 (centres unmarked)	SIGMAR1	ligand displacement, radioligand	–	< 5.00
Cc1nc2n(c(=O)c1CCNCCc1c[nH]c3ccccc13)CCCC2	HTR2A	ligand displacement, radioligand	cell membranes	< 5.00
Cc1ccc(C(C)C)cc1NC(=O)COC(=O)/C=C/c1ccccc1O	PPO3	enzyme activity, inhibitor	–	5.66
COc1ccc2c(ccn2CCCCN2CCc3cc(OC)c(OC)cc3C2)c1	SIGMAR1	ligand displacement, radioligand	cell membranes	6.35
Cc1nc2n(c(=O)c1CCNCCc1c[nH]c3cc(F)ccc13)CCCC2	HTR2A	ligand displacement, radioligand	cell membranes	5.71
CCCn1nc(C(=O)N2CCCCC2)c2c1CCC(Nc1ccc(N3CCCCC3)cc1)C2 (centres unmarked)	SIGMAR1	ligand displacement, radioligand	–	< 5.00
Nc1nc(N)c(N=Nc2ccccc2[N+](=O)[O-])c(Cl)n1	PPO3	enzyme activity, inhibitor	–	5.44
CNC(=O)[C@@]12C[C@@H]1[C@@H](n1cnc3c(NCc4cccc(Cl)c4)nc(C#Cc4ccccc4Cl)nc31)[C@H](O)[C@@H]2O	OPRK1	cell-free assay	–	< 5.00
CN(CCCCNC(=O)c1cc2ccccc2[nH]1)[C@@H]1Cc2cccc3[nH]c(=O)n(c23)C1	HTR2A	ligand displacement, radioligand	–	5.84
CNc1nc(C#Cc2ccc(Cl)s2)nc2c1ncn2[C@H]1[C@H](O)[C@H](O)[C@]2(C(=O)OC(C)C)C[C@H]12	OPRK1	cell-free assay	–	< 5.00
Cc1ccc(C(C)C)cc1NC(=O)COC(=O)/C=C/c1ccccc1	PPO3	enzyme activity, inhibitor	–	6.08
CNC(=O)[C@@]12C[C@@H]1[C@@H](n1cnc3c(NC4CC4c4ccccc4)nc(C#Cc4ccccc4)nc31)[C@H](O)[C@@H]2O (mixture of isomers)	OPRK1	cell-free assay	–	< 5.00
CCCn1nc(C(=O)N2CCCCC2)c2c1CCC(N1CCc3ccccc3C1)C2 (centres unmarked)	SIGMAR1	ligand displacement, radioligand	–	< 5.00
O=C1NC(c2ccccc2)(c2ccccc2)C(=O)N1CCCN1CCCCC1	HRH4	ligand displacement, radioligand	cell membranes	< 5.00
